ChEMBL document CHEMBL1129484, “Selectively cytotoxic diterpenes from Euphorbia poisonii” (J Med Chem, 1996)
Converted amounts (≈) assume the structure as drawn.

How the values were obtained:
[1] = system: MCF7; test: Cytotoxicity on breast carcinoma (MCF-7) cell line; type: functional; settings: Homo sapiens, read-out: ED50 (the source's name)
Summary of the method: (§1)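 Human solid tumour cell line panel tested at the Purdue Cancer Center with a 7-day MTT viability assay under standard protocols. Cell lines were A-549 lung, MCF-7 breast, HT-29 colon, A-498 kidney, PC-3 prostate and PACA-2 pancreatic. Adriamycin served as positive control.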

[2] = system: A498; test: Cytotoxicity on kidney carcinoma (A-498) cell line; type: functional; settings: Homo sapiens, read-out: ED50 (the source's name); summary of the method: as §1
[3] = system: PC-3; test: Cytotoxicity on prostate adenocarcinoma (PC-3) cell line; type: functional; settings: Homo sapiens, read-out: ED50 (the source's name); summary of the method: as §1
[4] = Lethal concentration against Brine Shrimp; type: organism-based; settings: artemia, in vivo
Summary of the method: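 Brine shrimp lethality test run by a standard protocol on partitioned fractions, pooled chromatographic fractions and isolated compounds. LC50 values were determined and expressed in µg/mL.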

[5] = system: A549; test: Cytotoxicity on lung carcinoma (A-549) cell line; type: functional; settings: Homo sapiens, read-out: ED50 (the source's name); summary of the method: as §1
[6] = system: MIA PaCa-2; test: Cytotoxicity on pancreatic carcinoma (PACA-2) cell line; type: functional; settings: Homo sapiens, read-out: ED50 (the source's name); summary of the method: as §1
[7] = system: HT-29; test: Cytotoxicity on adenocarcinoma (HT-29 colon) cell line; type: functional; settings: Homo sapiens, read-out: ED50 (the source's name); summary of the method: as §1

Compound	EC50 [1]	EC50 [2]	EC50 [3]	LC50 [4]	EC50 [5]	EC50 [6]	EC50 [7]
CC(=O)OCC1=C[C@H]2[C@@H]3C(C)(C)[C@]3(OC(=O)Cc3ccccc3)C[C@@H](C)[C@]2(O)C2C=C(C)C(=O)[C@@]2(O)C1 (some centres undefined)	41.3 µg/mL (≈ 81.1 µM)	1.59 µg/mL (≈ 3.13 µM)	35.1 µg/mL (≈ 69 µM)	12 µg/mL (≈ 23.7 µM)	26.1 µg/mL (≈ 51.2 µM)	26.9 µg/mL (≈ 52.9 µM)	29.5 µg/mL (≈ 57.9 µM)
COc1cccc2c1C(=O)c1c(O)c3c(c(O)c1C2=O)C[C@@](O)(C(=O)CO)C[C@@H]3O[C@H]1C[C@H](N)[C@H](O)[C@H](C)O1 [DOXORUBICIN]		1.87 µg/mL (≈ 3.44 µM)				1.63 µg/mL (≈ 3 µM)	
C/C=C(/C)C(=O)O[C@@]12C[C@@H](C)[C@]3(O)C4C=C(C)C(=O)[C@@]4(O)CC(COC(C)=O)=C[C@H]3[C@@H]1C2(C)C (some centres undefined)	41.8 µg/mL (≈ 88.4 µM)	2.18 µg/mL (≈ 4.61 µM)	27.7 µg/mL (≈ 58.6 µM)	191 µg/mL (≈ 404 µM)	18.9 µg/mL (≈ 40 µM)	30.3 µg/mL (≈ 64.2 µM)	30.8 µg/mL (≈ 65.1 µM)
C=C(C)[C@]12C[C@@H](C)[C@@]34OC(Cc5ccccc5)(O[C@@H]1C3C=C(CO)C[C@]1(O)C(=O)C(C)=CC41)O2 (some centres undefined)	30.9 µg/mL (≈ 66.5 µM)	1.97 µg/mL (≈ 4.24 µM)	4.56 µg/mL (≈ 9.82 µM)		5.41 µg/mL (≈ 11.6 µM)	3.55 µg/mL (≈ 7.64 µM)	7.41 µg/mL (≈ 16 µM)
C=C(C)[C@]12C[C@@H](C)[C@@]34OC(Cc5ccccc5)(O[C@@H]1[C@@H]3C=C(COC(=O)Cc1ccc(O)c(OC)c1)C[C@]1(O)C(=O)C(C)=CC41)O2 (some centres undefined)	4.29 µg/mL (≈ 6.82 µM)	1.08 µg/mL (≈ 1.72 µM)	2.9 µg/mL (≈ 4.61 µM)	281 µg/mL (≈ 447 µM)	1.12 µg/mL (≈ 1.78 µM)	2.44 µg/mL (≈ 3.88 µM)	3 µg/mL (≈ 4.77 µM)
CC1=CC2[C@@]3(O)[C@H](C)C[C@]4(OC(=O)CCCCCCC[C@H]5C[C@@H]5C)[C@H]([C@@H]3C(C)=C(CO)C[C@]2(O)C1=O)C4(C)C (some centres undefined)			2.44 µg/mL (≈ 4.5 µM)		2.85 µg/mL (≈ 5.25 µM)	1.92 µg/mL (≈ 3.54 µM)	
C/C=C(/C)C(=O)O[C@@]12C[C@@H](C)[C@]3(O)C4C=C(C)C(=O)[C@@]4(O)CC(CO)=C[C@H]3[C@@H]1C2(C)C (some centres undefined)	69.9 µg/mL (≈ 162 µM)	46 µg/mL (≈ 107 µM)	17.9 µg/mL (≈ 41.6 µM)	115 µg/mL (≈ 266 µM)	11.6 µg/mL (≈ 26.9 µM)	37.2 µg/mL (≈ 86.5 µM)	26.5 µg/mL (≈ 61.6 µM)
